Reference: ChEMBL document CHEMBL1208689, “5-Lipoxygenase-activating protein inhibitors. Part 3: 3-{3-tert-Butylsulfanyl-1-[4-(5-methoxy-pyrimidin-2-yl)-benzyl]-5-(5-methyl-pyridin-2-ylmethoxy)-1H-indol-2-yl]-2,2-dimethyl-propionic acid (AM643)-A potent FLAP inhibitor suitable for topical administration” (Bioorg Med Chem Lett, 2010)
The source made the active and inactive calls. No cut-off for these calls is given here.

Assays:
Rattus norvegicus [1] = assay: Skin irritant activity in abraded rat skin model at 10 mg/mL (2 mL), topical after 72 hrs; settings: in vivo
[2] = Terminal half life in rat at 1 mg/kg, iv; assay type: ADME, organism-based; set-up: dose 1 mg/kg, route intravenous; settings: in vivo, read-out: beta t1/2 (converted)
Outline: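 Rat given 1 mg/kg intravenously in 10% EtOH/40% PEG400/50% water; plasma concentration–time profile used for terminal half-life.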

[3] = Drug level in mouse plasma at 30 mg/kg, po after 4.5 hrs; settings: read-out: Drug uptake
[4] = target: T1, Arachidonate 5-lipoxygenase-activating protein (Homo sapiens, UniProt P20292); assay: Binding affinity to FLAP in human PMN by radioligand displacement assay
T1 sequence (P20292 whole entry): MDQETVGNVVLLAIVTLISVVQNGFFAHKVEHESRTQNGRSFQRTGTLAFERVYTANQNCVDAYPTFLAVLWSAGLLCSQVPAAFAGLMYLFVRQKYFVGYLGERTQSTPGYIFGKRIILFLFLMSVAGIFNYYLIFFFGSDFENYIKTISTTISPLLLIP
Outline: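 Tritiated-ligand displacement from FLAP-containing membranes; IC50, n = 6.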

Mus musculus [5] = assay: Inhibition of arachidonic acid-induced cysteinyl leukotriene production in mouse ear at 30 mg/kg, po administered 4 hrs before arachidonic acid challenge; assay type: functional
Outline: (§1)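 Mice given 30 mg/kg orally in 0.5% methocel 4 h before AA (4 mg in 40 µL ethanol) on one ear, ethanol alone on the other. After 30 min, 6 mm punches weighed and assayed for LTB4 and CysLTs. n = 3/group; means ± SEM; two-tailed t-test versus vehicle.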

Rattus norvegicus [6] = assay: Skin irritant activity in abraded rat skin model treated topically after 72 hrs; assay type: ADME, organism-based; settings: in vivo, topical_or_ocular
Outline: (§2)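 Healthy male rats shaved and skin abraded; 2 mL of 10 mg/mL solution in topical vehicle applied over 20% of body area, occluded 24 h, site then cleaned. Draize scoring for erythema/edema and body weight followed over 72 h.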

Mus musculus [7] = assay: Inhibition of arachidonic acid-induced cysteinyl leukotriene production in topically dosed mouse at 0.1%; assay type: functional
Outline: (§3)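 AA (4 mg/ear in ethanol) applied topically to mouse ear, compound applied topically at 0.01% or 0.1%. After 30 min, 6 mm ear punches weighed and assayed for CysLTs and LTB4. n = 3/group; means ± SEM; ANOVA with Dunnett's post hoc test, or t-test, versus vehicle.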

Blood [8] = assay: Inhibition of […]-induced LTB4 synthesis in mouse whole blood after 15 mins; assay type: functional, tissue-based; settings: 0.25 h
Cytochrome P450 2C9 = Cytochrome P450 2C9 (Homo sapiens, UniProt P11712); assay: Inhibition of CYP2C9; assay type: ADME
Mus musculus [9] = assay: Inhibition of arachidonic acid-induced LTB4 production in topically dosed mouse ear; assay type: functional, organism-based
Outline: as §3

Mus musculus [10] = assay: Inhibition of arachidonic acid-induced LTB4 production in mouse ear at 30 mg/kg, po administered 4 hrs before arachidonic acid challenge; assay type: functional
Outline: as §1

[11] = target: T2, Prostaglandin G/H synthase 2 (Homo sapiens, UniProt P35354); assay: Inhibition of COX2
T2 sequence (P35354 whole entry): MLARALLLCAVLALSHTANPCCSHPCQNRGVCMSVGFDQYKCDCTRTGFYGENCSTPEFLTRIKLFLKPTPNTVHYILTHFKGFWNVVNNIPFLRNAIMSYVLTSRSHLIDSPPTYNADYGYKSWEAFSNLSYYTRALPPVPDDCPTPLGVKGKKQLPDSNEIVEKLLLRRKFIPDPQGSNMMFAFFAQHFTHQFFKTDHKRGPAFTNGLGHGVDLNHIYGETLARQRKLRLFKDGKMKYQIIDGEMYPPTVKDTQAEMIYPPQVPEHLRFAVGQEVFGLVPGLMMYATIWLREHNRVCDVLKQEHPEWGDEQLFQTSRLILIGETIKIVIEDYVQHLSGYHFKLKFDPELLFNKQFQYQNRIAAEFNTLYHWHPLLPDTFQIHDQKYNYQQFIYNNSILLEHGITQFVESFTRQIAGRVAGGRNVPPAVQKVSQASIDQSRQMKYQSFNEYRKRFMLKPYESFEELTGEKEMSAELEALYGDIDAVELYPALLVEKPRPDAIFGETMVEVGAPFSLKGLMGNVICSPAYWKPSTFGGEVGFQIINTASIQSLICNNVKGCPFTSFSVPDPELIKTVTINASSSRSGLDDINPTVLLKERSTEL

Cytochrome P450 3A4 = Cytochrome P450 3A4 (Homo sapiens, UniProt P08684); assay: Inhibition of CYP3A4; assay type: ADME
Cytochrome P450 2D6 = Cytochrome P450 2D6 (Homo sapiens, UniProt P10635); assay: Inhibition of CYP2D6; assay type: ADME
[12] = Solubility of the compound in transcutol; assay type: physicochemical
Mus musculus [13] = assay: Inhibition of arachidonic acid-induced ear edema in mouse at 30 mg/kg, po administered 4 hrs before arachidonic acid challenge; assay type: functional
Outline: as §1

[14] = target: Prostaglandin G/H synthase 1 (Homo sapiens, UniProt P23219); assay: Inhibition of COX1
[15] = Solubility of the compound in water; assay type: physicochemical; settings: buffer
Blood [16] = assay: Inhibition of […]-induced LTB4 synthesis in mouse whole blood after 4 hrs; assay type: functional, tissue-based
Mus musculus [17] = assay: Inhibition of arachidonic acid-induced LTB4 production in topically dosed mouse at 1 to 10%; assay type: functional, organism-based
Mus musculus [18] = assay: Inhibition of arachidonic acid-induced ear edema in topically dosed mouse at 0.1%; assay type: functional
Outline: as §3

Rattus norvegicus [19] = assay: Skin irritant activity in abraded rat skin model at 10 mg/mL (2 mL), topical after 72 hrs; settings: in vivo; remark: listed apart in the source
Blood [20] = assay: Inhibition of […]-induced LTB4 synthesis in rat whole blood after 15 mins; assay type: functional, tissue-based; settings: 0.25 h
Mus musculus [21] = assay: Inhibition of arachidonic acid-induced ear edema in topically dosed mouse at 1 to 10%; assay type: functional, organism-based
Mus musculus [22] = assay: Inhibition of arachidonic acid-induced cysteinyl leukotriene production in topically dosed mouse at 1 to 10%; assay type: functional, organism-based
Blood [23] = assay: Inhibition of […]-induced LTB4 synthesis in rat whole blood after 4 hrs; assay type: functional, tissue-based
Mus musculus [24] = assay: Inhibition of arachidonic acid-induced cysteinyl leukotriene production in topically dosed mouse ear; assay type: functional, organism-based
Outline: as §3

Blood [25] = assay: Inhibition of […]-induced LTB4 synthesis in human whole blood after 5 hrs; assay type: functional, tissue-based
[26] = Inhibition of […]-induced LTB4 synthesis in human leukocytes; assay type: functional, cell-based; settings: Leukocyte
Outline: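 Human leukocytes stimulated with calcium ionophore […]; LTB4 synthesis measured; IC50.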

Mus musculus [27] = assay: Inhibition of arachidonic acid-induced LTB4 production in topically dosed mouse at 0.1%; assay type: functional
Outline: as §3

Blood [28] = assay: Inhibition of […]-induced LTB4 synthesis in human whole blood after 15 mins; assay type: functional, tissue-based; settings: 0.25 h
[29] = Solubility of the compound in propylene glycol; assay type: physicochemical
Rattus norvegicus [30] = species: Rattus norvegicus; assay: Toxicity in rat assessed as change in body weight after 72 hrs; assay type: organism-based; settings: in vivo
Outline: as §2

Cytochrome P450 2D6, sequence (P10635 whole entry): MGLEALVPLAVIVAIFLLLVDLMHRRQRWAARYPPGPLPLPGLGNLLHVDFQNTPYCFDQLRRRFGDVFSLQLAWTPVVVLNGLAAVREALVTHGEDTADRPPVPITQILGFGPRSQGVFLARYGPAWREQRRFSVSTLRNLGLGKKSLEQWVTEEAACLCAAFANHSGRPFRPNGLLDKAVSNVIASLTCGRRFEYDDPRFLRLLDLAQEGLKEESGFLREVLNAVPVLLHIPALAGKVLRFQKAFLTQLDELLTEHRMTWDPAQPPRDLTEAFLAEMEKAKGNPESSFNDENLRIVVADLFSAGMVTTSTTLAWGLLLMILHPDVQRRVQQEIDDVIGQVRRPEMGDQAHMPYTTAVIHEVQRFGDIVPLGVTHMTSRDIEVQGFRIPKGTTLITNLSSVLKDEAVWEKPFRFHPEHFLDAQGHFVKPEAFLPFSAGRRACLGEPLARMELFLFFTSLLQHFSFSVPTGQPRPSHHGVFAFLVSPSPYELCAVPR
Cytochrome P450 3A4, sequence (P08684 whole entry): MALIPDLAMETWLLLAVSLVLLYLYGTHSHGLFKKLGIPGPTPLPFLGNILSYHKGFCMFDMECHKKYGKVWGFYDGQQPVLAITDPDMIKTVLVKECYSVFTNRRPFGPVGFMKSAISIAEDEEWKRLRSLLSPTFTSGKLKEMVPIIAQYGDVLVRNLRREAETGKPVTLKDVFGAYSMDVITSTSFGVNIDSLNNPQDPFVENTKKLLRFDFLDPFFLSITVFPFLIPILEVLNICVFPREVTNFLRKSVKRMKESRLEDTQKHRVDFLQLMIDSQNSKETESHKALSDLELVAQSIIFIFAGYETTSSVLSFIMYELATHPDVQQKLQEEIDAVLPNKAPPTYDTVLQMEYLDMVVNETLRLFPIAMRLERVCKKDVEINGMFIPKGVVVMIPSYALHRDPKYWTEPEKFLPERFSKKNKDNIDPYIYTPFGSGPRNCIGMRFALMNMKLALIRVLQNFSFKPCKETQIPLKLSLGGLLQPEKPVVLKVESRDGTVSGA
Cytochrome P450 2C9, sequence (P11712 whole entry): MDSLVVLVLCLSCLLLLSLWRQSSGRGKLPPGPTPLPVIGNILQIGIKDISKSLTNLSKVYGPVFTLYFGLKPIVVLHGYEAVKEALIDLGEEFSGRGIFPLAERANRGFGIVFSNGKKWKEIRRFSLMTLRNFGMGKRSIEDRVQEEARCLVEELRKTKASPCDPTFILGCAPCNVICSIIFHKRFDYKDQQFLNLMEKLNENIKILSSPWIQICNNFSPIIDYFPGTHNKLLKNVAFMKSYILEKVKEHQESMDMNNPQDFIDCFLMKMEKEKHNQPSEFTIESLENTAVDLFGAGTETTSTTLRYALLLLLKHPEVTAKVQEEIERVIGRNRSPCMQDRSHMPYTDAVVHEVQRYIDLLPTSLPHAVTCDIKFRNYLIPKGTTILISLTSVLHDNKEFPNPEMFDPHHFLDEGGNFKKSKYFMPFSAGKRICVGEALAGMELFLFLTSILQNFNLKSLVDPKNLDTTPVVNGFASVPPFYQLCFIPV
Prostaglandin G/H synthase 1, sequence (P23219 whole entry): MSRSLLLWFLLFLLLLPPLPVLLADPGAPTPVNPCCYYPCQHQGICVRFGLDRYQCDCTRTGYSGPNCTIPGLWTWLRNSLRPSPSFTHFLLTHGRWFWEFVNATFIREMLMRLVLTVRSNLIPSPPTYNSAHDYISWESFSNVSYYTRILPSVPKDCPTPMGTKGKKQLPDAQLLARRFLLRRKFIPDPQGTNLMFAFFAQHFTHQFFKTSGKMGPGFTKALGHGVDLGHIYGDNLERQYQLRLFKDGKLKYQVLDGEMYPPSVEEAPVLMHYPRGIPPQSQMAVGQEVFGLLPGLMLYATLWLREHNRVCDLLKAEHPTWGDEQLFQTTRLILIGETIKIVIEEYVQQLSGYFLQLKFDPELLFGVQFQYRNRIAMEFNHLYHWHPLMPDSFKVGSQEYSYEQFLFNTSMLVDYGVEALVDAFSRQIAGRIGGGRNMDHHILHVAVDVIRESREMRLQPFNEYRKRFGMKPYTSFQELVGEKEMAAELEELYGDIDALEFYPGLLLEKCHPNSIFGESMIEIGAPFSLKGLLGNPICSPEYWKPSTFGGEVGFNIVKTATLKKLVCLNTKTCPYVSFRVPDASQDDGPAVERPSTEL

Question: Which Activity (Rattus norvegicus [1]) does the source give for `COc1cnc(-c2ccc(Cn3c(CC(C)(C)C(=O)[O-])c(SC(C)(C)C)c4cc(OCc5ccc(C)cn5)ccc43)cc2)nc1.[Na+]` here?
Answer: Non-toxic

Question: What about the half-life [2] of the same compound?
Answer: 2 h

Question: And the concentration at 4.5 h [3]?
Answer: 1500 nM

Question: And the IC50 [4]?
Answer: 2 nM

Question: What about the inhibition in vivo at 30 mg/kg (Mus musculus [5]) of the same compound?
Answer: 57%

Question: What about the Activity (Rattus norvegicus [6]) of the same compound?
Answer: Non-toxic

Question: What about the “inhibition (INH)” value (Mus musculus [7]) of the same compound?
Answer: 37%

Question: And the IC50 (Blood [8])?
Answer: 26 nM

Question: And the IC50 (Cytochrome P450 2C9)?
Answer: 4500 nM

Question: What about the inhibition (Mus musculus [9]) of the same compound?
Answer: Dose-dependent effect

Question: What about the inhibition in vivo at 30 mg/kg (Mus musculus [10]) of the same compound?
Answer: 33%

Question: And the IC50 [11]?
Answer: > 100000 nM

Question: And the IC50 (Cytochrome P450 3A4)?
Answer: 8800 nM

Question: What about the IC50 (Cytochrome P450 2D6) of the same compound?
Answer: > 30000 nM

Question: What about the solubility [12] of the same compound?
Answer: 15%

Question: And the inhibition in vivo at 30 mg/kg (Mus musculus [13])?
Answer: 65%

Question: What about the IC50 [14] of the same compound?
Answer: > 100000 nM

Question: And the solubility [15]?
Answer: 10%

Question: And the IC50 (Blood [16])?
Answer: 4 nM

Question: What about the inhibition (Mus musculus [17]) of the same compound?
Answer: inactive

Question: And the “inhibition (INH)” value (Mus musculus [18])?
Answer: 61%

Question: And the Activity (Rattus norvegicus [19])?
Answer: Non-toxic

Question: And the IC50 (Blood [20])?
Answer: 78 nM

Question: What about the inhibition (Mus musculus [21]) of the same compound?
Answer: inactive

Question: What about the inhibition (Mus musculus [22]) of the same compound?
Answer: inactive

Question: And the IC50 (Blood [23])?
Answer: 11 nM

Question: And the inhibition (Mus musculus [24])?
Answer: Dose-dependent effect

Question: What about the IC50 (Blood [25]) of the same compound?
Answer: 81 nM

Question: And the IC50 [26]?
Answer: 0.6 nM

Question: What about the “inhibition (INH)” value (Mus musculus [27]) of the same compound?
Answer: 55%

Question: What about the IC50 (Blood [28]) of the same compound?
Answer: 161 nM

Question: What about the solubility [29] of the same compound?
Answer: 75%

Question: What about the Activity (Rattus norvegicus [30]) of the same compound?
Answer: Non-toxic
